Test results as given in ChEMBL document CHEMBL1777776, “Identification of 2-mercaptohexanoic acids as dual inhibitors of 5-lipoxygenase and microsomal prostaglandin E₂ synthase-1” (Bioorg Med Chem, 2011).
Activity calls are given as the source filed them. The rule behind the calls is not given here.

Columns and labels:
[1] = target: T1, Polyunsaturated fatty acid 5-lipoxygenase (Homo sapiens, UniProt P09917); test: Inhibition of 5-lipoxygenase in A23187-stimulated human PMNL assessed as enzyme product formation preincubated 15 mins by RP-HPLC analysis in presence of exogenous arachidonic acid
T1 sequence (P09917 whole entry): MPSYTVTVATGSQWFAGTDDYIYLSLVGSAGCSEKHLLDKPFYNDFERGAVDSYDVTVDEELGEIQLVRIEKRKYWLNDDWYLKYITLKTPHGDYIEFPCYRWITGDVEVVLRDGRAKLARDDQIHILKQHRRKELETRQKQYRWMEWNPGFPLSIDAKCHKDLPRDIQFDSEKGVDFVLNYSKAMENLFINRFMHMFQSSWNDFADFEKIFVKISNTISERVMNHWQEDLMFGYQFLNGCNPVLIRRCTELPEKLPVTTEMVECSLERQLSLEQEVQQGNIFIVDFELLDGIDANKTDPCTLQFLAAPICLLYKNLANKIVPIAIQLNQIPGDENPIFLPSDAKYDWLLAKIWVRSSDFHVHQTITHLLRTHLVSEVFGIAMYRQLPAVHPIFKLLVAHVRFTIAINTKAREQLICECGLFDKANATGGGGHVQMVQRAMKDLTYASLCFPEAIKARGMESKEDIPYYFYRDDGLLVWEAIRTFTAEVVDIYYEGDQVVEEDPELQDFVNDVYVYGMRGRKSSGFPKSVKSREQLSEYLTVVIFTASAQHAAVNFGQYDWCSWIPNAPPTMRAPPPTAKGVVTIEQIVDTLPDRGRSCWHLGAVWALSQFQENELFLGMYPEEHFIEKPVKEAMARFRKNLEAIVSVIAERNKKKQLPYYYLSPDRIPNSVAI
Method in brief: (§1)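 Freshly isolated human PMNL (5 × 10⁶/ml PGC buffer: PBS pH 7.4, 1 mg/ml glucose, 1 mM CaCl₂) preincubated with compound 15 min at 37 °C. Stimulated with 2.5 µM A23187 plus exogenous AA for 10 min at 37 °C. Stopped with methanol, PGB₁ added as internal standard, lipoxygenase products analysed by HPLC. Mean of n = 3–5.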

Prostaglandin E synthase = target: T2, Prostaglandin E synthase (Homo sapiens, UniProt O14684); test: Inhibition of mPGES-1 in human IL-1beta-stimulated A549 cell microsomes assessed as reduction of PGE2 formation from PGH2 after 15 mins; design: species or system Microsome
T2 sequence (O14684 whole entry): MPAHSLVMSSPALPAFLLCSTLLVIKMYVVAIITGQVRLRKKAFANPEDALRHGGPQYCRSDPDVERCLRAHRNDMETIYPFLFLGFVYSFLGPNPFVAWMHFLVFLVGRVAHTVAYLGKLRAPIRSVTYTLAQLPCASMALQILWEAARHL
Method in brief: (§2)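 Microsomes from A549 cells stimulated 72 h with IL-1β (1 ng/ml), diluted to 50 µg/ml in 0.1 M potassium phosphate pH 7.4 with 2.5 mM glutathione. Preincubated with compound (1% DMSO final) 15 min at 4 °C. Reaction started with 20 µM PGH₂, run 1 min at 4 °C, stopped with FeCl₂/citric acid containing 11β-PGE₂; PGE₂ quantified. Mean of n = 3–5.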

[2] = target: T1, Polyunsaturated fatty acid 5-lipoxygenase; test: Inhibition of human recombinant 5-lipoxygenase expressed in Escherichia coli BL21 assessed as enzyme product formation using arachidonic acid as substrate after 10 mins by RP-HPLC analysis
Method in brief: (§3)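 Human 5-LO expressed in E. coli BL21 (pT3-5LO), affinity-purified and used at once. 0.5 µg enzyme in 1 ml PBS/EDTA with 1 mM ATP preincubated with compound 5–10 min at 4 °C, then warmed 30 s at 37 °C. Reaction started with 2 mM CaCl₂ and AA (routinely 20 µM), with or without 1 µM 13(S)-HpODE. Run 10 min at 37 °C, stopped with ice-cold methanol, products analysed by HPLC. Washout: 10-fold dilution (10 to 1 µM).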

A549 = test: Cytotoxicity against human A549 cells assessed as cell viability at 10 uM after 16 hrs by MTT assay; assay type: cell-based; settings: a549, 5 h, in the assay text read “5 hrs” for “16 hrs”
Method in brief: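 A549 cells plated at 4 × 10⁴ cells per well, incubated 16 h at 37 °C, 5% CO₂, then exposed to 10 µM compound or DMSO (≤0.3% final) for 5 h. MTT added for 4 h, formazan solubilized with SDS in 20 mM HCl, absorbance at 595 nm read relative to vehicle-treated cells.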

[3] = target: T3, Prostaglandin E synthase (Homo sapiens) (UniProt O14684); test: Inhibition of mPGES-1 in human IL-1beta-stimulated A549 cell microsomes assessed as residual activity by measuring reduction of PGE2 formation from PGH2 at 10 uM after 15 mins; settings: Microsome; method in brief: as §2
T3 sequence (whole entry): T2 sequence (O14684 whole entry)

[4] = target: T4, Polyunsaturated fatty acid 5-lipoxygenase (Homo sapiens) (UniProt P09917); test: Inhibition of human recombinant 5-lipoxygenase expressed in Escherichia coli BL21 assessed as residual activity by measuring enzyme product formation using arachidonic acid as substrate at 10 uM after 10 mins by RP-HPLC analysis; method in brief: as §3
T4 sequence (whole entry): T1 sequence (P09917 whole entry)

[5] = target: T4, Polyunsaturated fatty acid 5-lipoxygenase (Homo sapiens); test: Inhibition of 5-lipoxygenase in A23187-stimulated human PMNL assessed as residual activity by measuring enzyme product formation at 10 uM preincubated 15 mins by RP-HPLC analysis in presence of exogenous arachidonic acid; method in brief: as §1
[6] = target: T5, Prostaglandin G/H synthase 1 (Ovis aries) (UniProt P05979); test: Inhibition of ovine COX1 assessed as residual activity at 10 uM after 5 mins
T5 sequence (whole entry): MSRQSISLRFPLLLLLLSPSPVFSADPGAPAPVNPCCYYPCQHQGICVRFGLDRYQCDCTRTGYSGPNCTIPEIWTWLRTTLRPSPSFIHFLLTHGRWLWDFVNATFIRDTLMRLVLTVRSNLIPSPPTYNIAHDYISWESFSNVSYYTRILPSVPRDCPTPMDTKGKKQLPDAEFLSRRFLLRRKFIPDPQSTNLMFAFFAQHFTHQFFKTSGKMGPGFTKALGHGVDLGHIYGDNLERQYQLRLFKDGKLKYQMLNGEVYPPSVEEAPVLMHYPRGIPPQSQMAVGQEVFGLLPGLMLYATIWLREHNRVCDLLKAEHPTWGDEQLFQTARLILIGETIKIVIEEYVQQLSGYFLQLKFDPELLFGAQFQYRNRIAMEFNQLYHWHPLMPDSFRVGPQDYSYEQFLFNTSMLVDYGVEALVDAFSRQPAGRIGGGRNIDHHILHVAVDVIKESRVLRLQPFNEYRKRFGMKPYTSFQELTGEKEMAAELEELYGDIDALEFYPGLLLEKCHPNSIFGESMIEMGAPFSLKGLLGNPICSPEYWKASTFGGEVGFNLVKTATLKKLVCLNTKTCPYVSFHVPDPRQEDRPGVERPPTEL
Method in brief: (§4)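 Ovine COX-1 (50 units) or human recombinant COX-2 (20 units) in 1 ml 100 mM Tris pH 8 with 5 mM glutathione, 5 µM haemoglobin and 100 µM EDTA. Preincubated with 10 µM compound 5 min at 4 °C, warmed 60 s at 37 °C. Started with AA (5 µM for COX-1, 2 µM for COX-2), run 5 min at 37 °C. 12-HHT extracted and analysed by HPLC. n = 3.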

[7] = target: T6, Prostaglandin G/H synthase 2 (Homo sapiens) (UniProt P35354); test: Inhibition of human recombinant COX2 assessed as residual activity at 10 uM after 5 mins; method in brief: as §4
T6 sequence (whole entry): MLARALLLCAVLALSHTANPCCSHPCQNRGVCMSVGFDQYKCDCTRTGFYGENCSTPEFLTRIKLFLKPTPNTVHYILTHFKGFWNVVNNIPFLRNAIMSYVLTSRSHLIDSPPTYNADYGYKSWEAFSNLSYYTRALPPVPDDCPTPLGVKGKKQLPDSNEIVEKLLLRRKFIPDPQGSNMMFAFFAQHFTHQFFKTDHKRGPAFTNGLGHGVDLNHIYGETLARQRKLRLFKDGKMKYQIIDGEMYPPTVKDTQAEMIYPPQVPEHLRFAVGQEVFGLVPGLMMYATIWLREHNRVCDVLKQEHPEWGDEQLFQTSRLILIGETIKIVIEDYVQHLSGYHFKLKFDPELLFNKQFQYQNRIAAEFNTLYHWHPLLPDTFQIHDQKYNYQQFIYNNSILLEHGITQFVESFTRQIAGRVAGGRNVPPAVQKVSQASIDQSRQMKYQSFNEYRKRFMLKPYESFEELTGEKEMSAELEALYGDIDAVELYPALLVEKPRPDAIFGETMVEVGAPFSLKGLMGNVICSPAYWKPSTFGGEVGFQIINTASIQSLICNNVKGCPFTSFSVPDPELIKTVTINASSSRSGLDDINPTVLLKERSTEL

Row | Structure (SMILES) | IC50 [1] | IC50 (Prostaglandin E synthase) | IC50 [2] | Activity (A549) | inhibition [3] | Activity [4] | Activity [5] | Activity [3] | Activity [6] | inhibition [7]
1 | CCCCC(Sc1ccc(OCCCOc2ccccc2C(C)C)cc1)C(=O)O (centres undefined) | 1.6 µM | 4.1 µM | 7.8 µM | Non-toxic |  |  |  |  |  | 
2 | CCCCC(Sc1ccc(OCCCOc2ccc3ncccc3c2)cc1)C(=O)O (centres undefined) | > 10 µM | > 10 µM | > 10 µM | Non-toxic | inactive | 59% | 92.2% |  |  | 
3 | CCCCC(Sc1ccc(OCCCOc2cccc(C)c2C)cc1)C(=O)O (centres undefined) | 3 µM | 2.9 µM | 8.8 µM | Non-toxic |  |  |  |  |  | 
4 | CCCCC(Sc1ccc(OCCCOc2cccc(C)c2)cc1)C(=O)O (centres undefined) | 4.8 µM | > 10 µM | > 10 µM | Non-toxic |  | 79.3% |  | 58% |  | 
5 | CCCCC(Sc1ccc(OCCCOc2ccc(Cl)cc2OC)cc1)C(=O)O (centres undefined) | > 10 µM | 9.4 µM | > 10 µM | Non-toxic |  | 59.2% | 79.3% |  |  | 
6 | CCCCC(Sc1ccc(OCCCOc2ccccc2C)cc1)C(=O)O (centres undefined) | 4.8 µM | 8.8 µM | > 10 µM | Non-toxic |  | 58.3% |  |  |  | 
7 | CCCCC(Sc1ccc(OCCCOc2cccc(OC)c2)cc1)C(=O)O (centres undefined) | 4.8 µM | > 10 µM | > 10 µM | Non-toxic |  | 67.7% |  | 59.1% |  | 
8 | CCCCC(Sc1ccc(OCCCOc2ccc(Cl)c(C(F)(F)F)c2)cc1)C(=O)O (centres undefined) | 1.5 µM | 1.7 µM | 2 µM | Non-toxic |  |  |  |  | 71.3% | inactive
9 | CCCCC(Sc1ccc(OCCCOc2ccc3ncccc3c2)cc1)C(=O)OCC (centres undefined) | 0.8 µM | > 10 µM | > 10 µM | Non-toxic |  | 68.3% |  | 83.9% |  | 
10 | CCCC[C@H](Sc1ccc(OCCCOc2cccc(C)c2C)cc1)C(=O)O | 2 µM | 4.6 µM | 8.2 µM | Non-toxic |  |  |  |  |  | 
11 | CCCCC(Sc1ccc(OCCCOc2ccccc2OC)cc1)C(=O)O (centres undefined) | > 10 µM | > 10 µM | > 10 µM | Non-toxic |  | 79.4% | 57.4% | 88.3% |  | 
12 | CCCCC(Sc1ccc(OCCCOc2ccc(-c3ccccc3)cc2)cc1)C(=O)OCC (centres undefined) | > 10 µM |  | > 10 µM | Non-toxic |  | 83% | 91.5% |  |  | 
13 | CCCC/C(=C\c1ccc(OCCCOc2cccc(C)c2C)cc1)C(=O)O | 1.6 µM | > 10 µM | > 10 µM | Non-toxic |  | 88.9% |  | 28.3% |  | 
14 | CCCCC(Sc1ccc(OCCCOc2cccc3c2CCCC3)cc1)C(=O)OCC (centres undefined) | > 10 µM |  | > 10 µM | Non-toxic |  | 79.4% | 87.4% |  |  | 
15 | Cc1cccc(OCCCOc2ccc(CCC(=O)O)cc2)c1C | > 10 µM | > 10 µM | > 10 µM | Non-toxic |  | 81.8% | 80% | 83.9% |  | 
16 | CCCCC(Sc1ccc(OCCCOc2cccc(C(C)C)c2)cc1)C(=O)O (centres undefined) | 1.4 µM | 2.7 µM | 6 µM | Non-toxic |  |  |  |  |  | 
17 | CCCCC(Sc1ccc(OCCCOc2ccccc2)cc1)C(=O)O (centres undefined) | 9.5 µM | > 10 µM | > 10 µM | Non-toxic |  | 69.4% |  | 81.9% |  | 
18 | Cc1cccc(OCCCOc2ccc(SCC(=O)O)cc2)c1C | > 10 µM | > 10 µM | > 10 µM | Non-toxic |  | 72.4% | 69.6% | 75.4% |  | 
19 | CCCCC(Cc1ccc(OCCCOc2cccc(C)c2C)cc1)C(=O)O (centres undefined) | 2 µM | 7.1 µM | > 10 µM | Non-toxic |  | 70.8% |  |  |  | 
20 | CCCCC(Sc1ccc(OCCCOc2cccc(C(F)(F)F)c2)cc1)C(=O)O (centres undefined) | 1.6 µM | 2 µM | 9.8 µM | Non-toxic |  |  |  |  |  | 
21 | CCCC[C@@H](Sc1ccc(OCCCOc2cccc(C)c2C)cc1)C(=O)O | 1.1 µM | 4.2 µM | 10 µM | Non-toxic |  |  |  |  |  | 
22 | CCCCC(Sc1ccc(OCCCOc2ccc(C)cc2)cc1)C(=O)O (centres undefined) | 5.2 µM | 9.3 µM | > 10 µM | Non-toxic |  | 67.6% |  |  |  | 
